Bioassay records deposited in PubChem BioAssay by several laboratories.
HSV replic up = HSV replication enhancement; HSV replication augmentation in cells, fold increase; maximum fold increase; 220,000 compounds, 0.005% hits; AID 1956; in the data active means maximum fold increase above about 1.5; tested in PC3 cells
STAT3 act = STAT3 signaling activation; U3A cells, IL-6 STAT3-luciferase reporter, luminescence; 100% = signal with IL-6 EC80 alone; activation (% of control), % at 5.6 µM; 190,000 compounds, 0.91% hits; AID 871;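 active means activation above the screen-wide mean of compound activation plus 3 SD, cut at about 130% in these data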;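 further: 0% = background luminescence of wells with medium and substrate only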
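Material: human STAT1-deficient U3A cells with stable STAT3-luciferase reporter / Probe or stimulus: IL-6 stimulus at 33 ng/mL final / Schedule: 1 h compound pre-exposure, 6 h IL-6 stimulation, 37 °C / Technique: luminescence / Read-out basis: percent of IL-6-only median luminescence / Control set: IL-6-only high control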
Cl transport mod = modulators of human KCC2 chloride dependent transport | Q9H2X9 | KCC2 cells, thallium flux FluoZin-2 fluorescence | B-score of Tl+ flux slope (higher = more flux/activation; lower = inhibition) at 10 µM | 190,000 compounds, 2.2% hits | AID 1456;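 active means thallium flux slope and its plate-corrected score both differing from the plate sample mean at a set confidence after two filtering rounds, in either direction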;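 further: slope of fluorescence scaled to starting intensity during 10 to 20 s after thallium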
STAT1 inh = reduces IFN-gamma driven STAT1 reporter signal; NIH 3T3 STAT1-luciferase reporter, luminescence; inhibition, % at 5.5 µM; 200,000 compounds, 0.35% hits; AID 920;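 active means inhibition above a set limit, the mean inhibition across all tested compounds plus 3 SD, cut at about 34% in these data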;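 further: 0% = IFN-gamma with DMSO and 100% = IFN-gamma with 300 µM nifuroxazide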
STAT1 act = increases IFN-gamma driven STAT1 reporter signal; NIH 3T3 STAT1-luciferase reporter, luminescence; 100% = IFN-gamma alone, no compound; activation (% of control), % at 5.5 µM; 200,000 compounds, 2.6% hits;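 active means activation above the screen-wide mean activation plus 3 SD, cut at about 130% in these data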;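 further: raw ratio to IFN-gamma control signal so 100% means no change and 0% no light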
STAT3 blocker = reduces IL-6 driven STAT3 reporter signal. inhibition, % at 5.5 µM. 190,000 compounds, 0.89% hits. AID 862. U3A cells, IL-6 STAT3-luciferase reporter, luminescence; host cell line lacks STAT1;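 active means inhibition above the mean inhibition across all screened compounds plus 3 SD, cut at about 44% in these data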;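 further: 0% = DMSO only wells and 100% = 100 µM nifuroxazide control wells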
* marks the source's active call; other numbers are inactive results; i = inactive; . = no result shown. This is a sample that favours compounds with a hit; in the whole collection about 5.5% have one here.

SMILES | HSV replic up | STAT3 act | Cl transport mod | STAT1 inh | STAT1 act | STAT3 blocker
Cc1c(Cl)cccc1-n1c(SCC(=O)NCc2ccccc2Cl)nnc1-c1ccncc1 | i | 104 | -0.37 | 2 | 98 | 0
c1ccc(-c2ccc(-c3nc(-c4ccncc4)no3)cc2)cc1 | i | 94 | -1.1 | -37 | 136* | 12
CCOc1cc(/C=N/O)ccc1OCc1ccc(C)cc1 | i | 102 | -1.7 | -34 | 130* | -6
O=C(Cc1ccccc1)Nc1ccc2oc(=O)ccc2c1 | i | 104 | 0.48 | -9 | 106 | 0
COC(=O)c1scc(C)c1-n1ccc(C(=O)C(=O)N(C)C)c1 | i | 105 | -0.02 | -1 | 100 | -3
Brc1ccc(-c2nc(-c3ccncc3)no2)o1 | i | 97 | 0.74 | -38 | 126 | 5
CCOC(=O)C1=C(C)NC(SCC(=O)Nc2cc(C)on2)=C(C#N)C1c1cccs1 (stereo unspecified) | i | 86 | -2.7 | 51* | 62 | 18
Cn1c(O)c(N=NC(=O)c2ccccc2O)c2ccccc21 | i | 125 | -0.33 | -34 | 130* | -24
O=C(O)/C=C/C(=O)Nc1ccccc1SC(F)(F)F | i | 95 | -1.2 | 0 | 100 | 5
COc1ccc(C(=O)O)c(OC)n1 | i | . | 0.28 | . | . | .
c1ccc(N2CCN(c3nc4cc5c(cc4s3)OCO5)CC2)cc1 | i | 66 | -0.21 | -50 | 146* | 41
c1ccc(-c2nc(-c3ccncc3)no2)cc1 | i | 94 | 0.22 | -41 | 138* | 9
CCC/C(O)=C1\C(=O)CC(c2ccccc2)CC1=NC(C)C(=O)O (stereo unspecified) | i | 102 | 0.7 | -5 | 105 | 0
O=C(O)Cc1coc(-c2ccc(F)cc2)n1 | i | 96 | 0.92 | 3 | 98 | 9
CCOc1ccc2oc(=O)cc(C)c2c1 | i | 95 | . | -36 | 133* | 13
Cc1ccc2sc(NC(=O)CSc3nc(C)cc(C)c3C#N)nc2c1 | i | 76 | -3.6 | 8 | 92 | 33
CC1CN(C(=O)c2ccc(COc3ccc(C(C)C)cc3)o2)CC(C)O1 (stereo unspecified) | i | 133* | -1.3 | -33 | 129* | -28
CNC(=O)c1nnsc1S(=O)(=O)c1ccc(Cl)cc1 | i | 82 | -0.43 | 11 | 90 | 28
CC(C)N(Cc1ccccc1)C(=O)COC(=O)/C=C/c1cnc2ccccc2n1 | i | 106 | -2.2 | 3 | 96 | -4
Cc1ccccc1-c1nc(-c2cccnc2)no1 | i | 112 | -0.048 | -43 | 139* | -11
O=C(N/N=C/c1c(O)n(Cc2ccccc2)c(=O)c2ccccc12)c1cccnc1 | i | 99 | -3.2* | 18 | 82 | 8
O=C(Nc1ncccc1Cl)C1COc2ccccc2O1 (stereo unspecified) | i | 96 | . | -7 | 106 | 11
O=C(/C=C/c1ccccc1)Nc1ccc2c(c1)OCCO2 | i | 35 | -2.3 | 42* | 60 | 79*
Cc1ccc(-c2noc(-c3ccccc3F)n2)cc1 | i | 98 | 0.57 | -35 | 132* | 11
COc1ccc(-c2cc(=Nc3c(C)n(C)n(-c4ccccc4)c3=O)c3ccccc3o2)cc1 | i | 89 | -1.2 | -44 | 142* | 13
SMILES | HSV replic up | STAT3 act | Cl transport mod | STAT1 inh | STAT1 act | STAT3 blocker
Cn1nccc1C(=O)Nc1sc2c(c1C(N)=O)CCCC2 | i | 90 | 0.42 | -50 | 146* | 19
Cn1c(NCc2ccc(Cl)cc2)nc2ccccc21 | i | 101 | -1.4 | -39 | 136* | 8
Cc1cc(/C=N/Nc2nc(N)ncc2[N+](=O)[O-])c(C)n1-c1cccc(C(F)(F)F)c1 | i | . | 0.31 | . | . | .
CCOc1cc(S(=O)(=O)N2CCC(c3nc4ccccc4s3)CC2)c(OCC)cc1S(=O)(=O)N1CCCCC1 | i | 105 | . | -9 | 108 | -6
CCCCNC(=O)c1sc2nc(C)cc(COC)c2c1-n1cccc1 | . | 99 | -1.8 | 1 | 99 | 4
Cc1onc(-c2ccccc2)c1NC(=O)N(Cc1ccccc1)C(C)C | i | . | 0.26 | . | . | .
O=C1c2ccccc2N2C(=O)c3ccccc3[C@H]2N1c1ccccc1 | i | 85 | -1.3 | 4 | 96 | 24
CCN(C(=O)COC(=O)c1c2c(nc3ccccc13)/C(=C/c1ccccc1)CC(C)C2)C1CCS(=O)(=O)C1 (stereo unspecified) | i | 110 | -0.03 | -6 | 105 | -7
COCC(=O)n1nc(-c2ccccc2)nc1NCc1ccccc1 | i | 104 | -0.079 | -40 | 137* | -5
Clc1ccc(SCc2cn3ccccc3n2)cc1 | i | 95 | -1.1 | -37 | 133* | 7
CCOC(=O)c1c(-c2ccccc2)csc1NC(=O)CCN1C(=O)c2ccccc2C1=O | i | 97 | 1.4 | 3 | 98 | 3
CCN(CC)S(=O)(=O)c1ccc2oc(SCC3CN=C(c4ccc(OC)cc4)S3)nc2c1 (stereo unspecified) | i | 99 | . | 2 | 98 | 4
